Experiments:
[1] = melting temperature; fluorescence melt of hairpins on a sequencing array, two-state fit, raised by 9.35 °C to match UV melts; details: sodium 0.088 M
How it was run: (§1)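 Two-state fits, bootstrapped, provided melting temperature and folding enthalpy from Cy3 fluorescence normalised to pre-quench Cy3 and to control constructs. Library hairpins with annealed Cy3 and quencher oligos were imaged on a sequenced MiSeq flow cell in 50 mM Na-HEPES pH 8.0, 25 mM NaCl, at 2.5 °C intervals up to 60 °C. Four replicates were combined with inverse-variance weighting. A 9.35 °C upward shift was applied to fitted temperatures to match UV melts.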

[2] = folding enthalpy; higher = less favourable; fluorescence melt of hairpins on a sequencing array, two-state fit; details: sodium 0.088 M
How it was run: as §1

| Sequence | Tm [1] [°C] | folding enthalpy [2] [kcal/mol] |
| --- | --- | --- |
| GAGTGTGGAAACACACCC (.(((((....))))).) | 40.8 | -11.7 |
| GAGTGTGGAAACACACTC (((((((....))))))) | 66 | -36.1 |
| GAGTGTGGAAACACGTTC ((..(((....)))..)) | 42.9 | -12.2 |
| GAGTGTGGAAACATGCTC (((..((....))..))) | 38.7 | -31.2 |
| GAGTGTGGAAACGTACTC ((((..(....)..)))) | 35.5 | -22.9 |
| GAGTTAGAAATAACTC ((((((....)))))) | 43.2 | -31.5 |
| GAGTTAGGAAACTAACTC (((((((....))))))) | 54.8 | -36.3 |
| GAGTTCACGAAAGTGCTC (((..(((....)))))) | 28.1 | -10.9 |
| GAGTTCCGAAAGGACTC (((.(((....)))))) | 49.2 | -22.1 |
| GAGTTGCGAAAGCAGCTC (((.(((....))).))) | 62.1 | -32.4 |
| GAGTTGGCGAAAGCCCTC (((..(((....)))))) | 28.7 | -11.1 |
| GAGTTTACGAAAGTACTC (((..(((....)))))) | 30 | -12.6 |
| GATAAAACGAAAGTTATC (((..(((....)))))) | 22.7 | -9.65 |
| GATAAACGAAAGTTAATC (((.(((....))).))) | 34.4 | -16 |
| GATAACACGAAAGTGATC (((..(((....)))))) | 24.9 | -10.1 |
| GATAACGAAAGTTAATC ((((((....))).))) | 30.7 | -15.4 |
| GATAACGAAAGTTCATC ((((((....))).))) | 26.2 | -10.4 |
| GATAACGAAAGTTGTATC ((((((....)))..))) | 26.9 | -18.9 |
| GATAACGAAAGTTTATC ((((((....))).))) | 31.8 | -14.2 |
| GATAACGGAAACGTCATC (((.(((....))).))) | 31.4 | -19.3 |
| GATAAGCGAAAGCTAATC (((.(((....))).))) | 41.5 | -16.8 |
| GATAAGCGAAAGCTATC (((.(((....)))))) | 42.8 | -14.7 |
| GATAAGCGAAAGCTCATC (((.(((....))).))) | 33.8 | -15.9 |
| GATAAGGAAACTTATC ((((((....)))))) | 40.1 | -26.8 |

| Sequence | Tm [1] [°C] | folding enthalpy [2] [kcal/mol] |
| --- | --- | --- |
| GATACAGCGAAAGCTATC (((..(((....)))))) | 26.2 | -10.4 |
| GATACAGGAAACTGTATC (((((((....))))))) | 54 | -42.9 |
| GATACCCCGAAAGGGATC (((..(((....)))))) | 33.3 | -12.4 |
| GATACCGAAAGGTGGATC ((((((....)))..))) | 30.2 | -13 |
| GATACCGCGAAAGCGATC (((..(((....)))))) | 23 | -7.65 |
| GATACCGGAAACGGCATC (((.(((....))).))) | 43.8 | -25 |
| GATACGCGAAAGCGCATC (((.(((....))).))) | 46.4 | -20.2 |
| GATACGCGAAAGCGGATC (((.(((....))).))) | 66 | -29.3 |
| GATACTGGAAACAGCATC (((.(((....))).))) | 34.2 | -27.5 |
| GATACTGGAAACAGTGTC ((.((((....)))).)) | 44.7 | -25.9 |
| GATAGAGAAATCTATC ((((((....)))))) | 36.8 | -21.5 |
| GATAGCCGAAAGGCAATC (((.(((....))).))) | 46 | -19.1 |
| GATAGCGGAAACGTTATC ((((.((....)).)))) | 42.3 | -34.8 |
| GATAGCGGAAACGTTGTC ((.(.((....)).).)) | 27.5 | -16.1 |
| GATAGGAAACTATC (((((....))))) | 40.2 | -15.4 |
| GATAGGACGAAAGTCATC (((..(((....)))))) | 25.2 | -7.28 |
| GATAGGCGAAAGCCATC (((.(((....)))))) | 40.3 | -12.6 |
| GATAGGGAAACCTATC ((((((....)))))) | 47.6 | -34.7 |
| GATAGGGGAAACCCCATC (((.(((....))).))) | 35.6 | -16.9 |
| GATAGGGGAAACCCTATC (((((((....))))))) | 54.9 | -42 |
| GATATACGAAAGTACATC (((.(((....))).))) | 30.5 | -27.2 |
| GATATACGAAAGTAGATC (((.(((....))).))) | 44.1 | -31.1 |
| GATATGCGAAAGCAAATC (((.(((....))).))) | 40.1 | -24.3 |
| GATATGCGAAAGCACATC (((.(((....))).))) | 39.3 | -19.1 |

| Sequence | Tm [1] [°C] | folding enthalpy [2] [kcal/mol] |
| --- | --- | --- |
| GATATGGCGAAAGCCATC (((..(((....)))))) | 34.2 | -7.03 |
| GATCAAAAGATTGATC ((((((....)))))) | 33.3 | -20.6 |
| GATCAAACGATTGATC ((((((....)))))) | 39.9 | -25.3 |
| GATCAAACGGTTGATC ((((((....)))))) | 44.2 | -36 |
| GATCAAACGTTTGATC ((((((....)))))) | 51 | -41.4 |
| GATCAAACTCTTGATC ((((((....)))))) | 40.5 | -33.9 |
| GATCAAACTTTGATC ((((((...)))))) | 41.9 | -31.6 |
| GATCAAAGCCTTGATC ((((((....)))))) | 44.1 | -28.4 |
| GATCAAAGGTTGATC ((((((...)))))) | 40 | -27.2 |
| GATCAAAGTTTGATC ((((((...)))))) | 42.7 | -27.1 |
| GATCAAATAGTTGATC ((((((....)))))) | 37.9 | -29.5 |
| GATCAAATATTTGATC ((((((....)))))) | 47.1 | -48.2 |
| GATCAAATCCTTGATC ((((((....)))))) | 42.1 | -35.8 |
| GATCAAATCGTTGATC ((((((....)))))) | 42.4 | -30.6 |
| GATCAAATCTTTGATC ((((((....)))))) | 47.7 | -30.3 |
| GATCAAATGATTGATC ((((((....)))))) | 35.8 | -26.2 |
| GATCAAATGTTGATC ((((((...)))))) | 41.2 | -26.6 |
| GATCAAATTTTTGATC ((((((....)))))) | 47.7 | -39 |
| GATCAACACTTTGATC ((((((....)))))) | 47.6 | -37.8 |
| GATCAACAGTTTGATC ((((((....)))))) | 41.3 | -31.2 |
| GATCAACCAGTTGATC ((((((....)))))) | 50.4 | -41.9 |
| GATCAACCATTTGATC ((((((....)))))) | 42.3 | -32.8 |
| GATCAACCCTTTGATC ((((((....)))))) | 46.1 | -39.2 |
| GATCAACCTATTGATC ((((((....)))))) | 41.5 | -29 |

| Sequence | Tm [1] [°C] | folding enthalpy [2] [kcal/mol] |
| --- | --- | --- |
| GATCAACGAAAGTTAATC (((.(((....))).))) | 27.8 | -11.7 |
| GATCAACGAAAGTTATC (((.(((....)))))) | 25.4 | -9.84 |
| GATCAACGCGTTGATC ((((((....)))))) | 59.5 | -54.2 |
| GATCAACGGATTGATC ((((((....)))))) | 39.5 | -28 |
| GATCAACGTTTGATC ((((((...)))))) | 40.1 | -26.1 |
| GATCAACTGCTTGATC ((((((....)))))) | 44 | -31.5 |
| GATCAACTTTTTGATC ((((((....)))))) | 43.3 | -37.8 |
| GATCAAGATTTTGATC ((((((....)))))) | 44.5 | -28.5 |
| GATCAAGCCTTGATC ((((((...)))))) | 44.1 | -26.1 |
| GATCAAGCCTTTGATC ((((((....)))))) | 49.2 | -40.7 |
| GATCAAGCGATTGATC ((((((....)))))) | 48 | -39.6 |
| GATCAAGCTCTTGATC ((((((....)))))) | 48.3 | -38.9 |
| GATCAAGGATTTGATC ((((((....)))))) | 49.1 | -29.8 |
| GATCAAGGTCTTGATC ((((((....)))))) | 48.6 | -37.5 |
| GATCAAGTCCTTGATC ((((((....)))))) | 49.7 | -38.2 |
| GATCAAGTGTTGATC ((((((...)))))) | 40.9 | -32 |
| GATCAAGTGTTTGATC ((((((....)))))) | 43.5 | -31.8 |
| GATCAAGTTATTGATC ((((((....)))))) | 49.8 | -35.8 |
| GATCAAGTTTTGATC ((((((...)))))) | 45.4 | -29.4 |
| GATCAATAACTTGATC ((((((....)))))) | 39.4 | -31.6 |
| GATCAATAGCTTGATC ((((((....)))))) | 40.5 | -29.6 |
